Here are results for eight molecules from ChEMBL document CHEMBL3286090, “Cryptocaryol Structure-Activity Relationship Study of Cancer Cell Cytotoxicity and Ability to Stabilize PDCD4” (ACS Med Chem Lett, 2014).

The structures appear in SMILES notation. Activity calls are given as the source filed them. No cut-off for these calls is given here.

The target in test [1] is T1, Programmed cell death protein 4 (Homo sapiens) (UniProt Q53EL6).
T1 sequence (whole entry): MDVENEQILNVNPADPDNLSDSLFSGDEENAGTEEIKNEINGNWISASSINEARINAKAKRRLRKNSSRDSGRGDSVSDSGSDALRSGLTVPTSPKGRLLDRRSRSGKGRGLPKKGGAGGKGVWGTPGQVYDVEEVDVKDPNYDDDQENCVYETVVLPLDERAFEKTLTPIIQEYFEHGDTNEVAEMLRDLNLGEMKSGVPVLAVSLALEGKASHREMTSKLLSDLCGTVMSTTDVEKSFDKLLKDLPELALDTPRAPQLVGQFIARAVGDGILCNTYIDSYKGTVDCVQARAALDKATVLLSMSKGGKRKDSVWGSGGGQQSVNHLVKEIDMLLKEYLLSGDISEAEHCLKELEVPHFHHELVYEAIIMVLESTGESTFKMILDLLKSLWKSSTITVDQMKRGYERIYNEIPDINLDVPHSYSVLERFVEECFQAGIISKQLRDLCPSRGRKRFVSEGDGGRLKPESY
Description: Inhibition of TPA-induced PDCD4 degradation in human MCF7 cells at 1 uM treated 30 mins before TPA challenge measured after 6 hrs by Western blot analysis relative to TPA treated control. Format: cell-based. In outline: (§1)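 MCF-7 seeded at 100,000 cells/well, grown 24 h, then given cryptocaryol analogues (1 μM) or rapamycin (10 nM). TPA (20 nM) added 30 min later. After a further 6 h, cells scraped and lysed in RIPA. Lysate run on 12% SDS-PAGE, blotted to PVDF, probed for PDCD4 and β-actin, chemiluminescence detection. Signal expressed relative to cells given TPA alone.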
For orientation: Immunoblotting shows a protein as a band on a membrane.

For test [2], the system named is MCF7. Kind of test: Cytotoxicity against human MCF7 cells after 72 hrs by MTT assay. Conditions: MCF7, 72 h. Format: functional, cell-based. In outline:
(§2)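 Cancer cell lines exposed to compound over a concentration range; viability read by MTT; IC50 in μM derived from dose-response.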
A general note: Tetrazolium assays rely on reduction of a dye to a coloured formazan, in cell work by metabolically active cells.

Test [3] deals with HT-29. Description: Cytotoxicity against human HT-29 cells after 72 hrs by MTT assay. Format: functional, cell-based. Conditions: HT-29, 72 h. In a few lines:
as §2

Test [4] can be described thus: Cytotoxicity against human H460 cells after 72 hrs by MTT assay. Format: functional, cell-based. Conditions: NCI-H460, 72 h. In a few lines:
as §2

In test [5] the test system is HT-29. Kind of test: Potentiation of camptothecin-induced cytotoxicity against human HT-29 cells at 1 nM to 10 uM after 72 hrs by MTT assay. Format: functional, cell-based.
The test system of test [6] is HT-29. Kind of test: Potentiation of digitoxin-induced cytotoxicity against human HT-29 cells at 1 nM to 10 uM after 72 hrs by MTT assay. Format: functional, cell-based.
Test [7] relates to MCF7. Description: Potentiation of camptothecin-induced cytotoxicity against human MCF7 cells at 1 uM treated 30 mins before TPA challenge measured after 72 hrs by MTT assay. Format: functional, cell-based.
Test [8] concerns HT-29. Description: Potentiation of camptothecin-induced cytotoxicity against human HT-29 cells at 1 uM after 72 hrs by MTT assay in absence of TPA. Format: functional, cell-based.
Test [9] relates to HT-29. Kind of test: Potentiation of digitoxin-induced cytotoxicity against human HT-29 cells at 1 uM after 72 hrs by MTT assay in absence of TPA. Type of test: functional, cell-based. In a few lines: (§3)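 HT-29 cells pretreated for 12 h with cryptocaryol at 1 μM, with rapamycin at 10 nM as the reference stabilizer, then exposed to digitoxin over a concentration range without TPA. The read-out was the digitoxin IC50 under the combination.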

In test [10] the test system is HT-29. Kind of test: Potentiation of 5-fluorouracil-induced cytotoxicity against human HT-29 cells after 72 hrs by MTT assay in presence of TPA. Format: functional, cell-based.
The test system of test [11] is HT-29. Description: Potentiation of 5-fluorouracil-induced cytotoxicity against human HT-29 cells after 72 hrs by MTT assay in absence of TPA. Format: functional, cell-based.
Test [12] deals with MCF7. Description: Potentiation of camptothecin-induced cytotoxicity against human MCF7 cells at 1 nM to 10 uM after 72 hrs by MTT assay. Format: functional.
Test [13] concerns MCF7. Kind of test: Potentiation of digitoxin-induced cytotoxicity against human MCF7 cells at 1 nM to 10 uM after 72 hrs by MTT assay. Format: functional.
Test [14] relates to HT-29. Kind of test: Potentiation of camptothecin-induced cytotoxicity against human HT-29 cells at 1 uM after 72 hrs by MTT assay in presence of TPA. Type of test: functional, cell-based.
Test [15] concerns the target T1, Programmed cell death protein 4 (Homo sapiens). Kind of test: Inhibition of TPA-induced PDCD4 degradation in human MCF7 cells at 10 nM treated 30 mins before TPA challenge measured after 6 hrs by Western blot analysis relative to TPA treated control. Format: cell-based. In a few lines: as §1
In test [16] the test system is HT-29. Description: Potentiation of camptothecin-induced cytotoxicity against human HT-29 cells after 72 hrs by MTT assay in absence of TPA. Type of test: functional, cell-based.
The test system of test [17] is HT-29. Description: Potentiation of digitoxin-induced cytotoxicity against human HT-29 cells after 72 hrs by MTT assay in absence of TPA. Format: functional, cell-based. In a few lines:
as §3

Test [18] relates to HT-29. Kind of test: Potentiation of camptothecin-induced cytotoxicity against human HT-29 cells after 72 hrs by MTT assay in presence of TPA. Format: functional, cell-based.
The subject of test [19] is HT-29. Kind of test: Potentiation of 5-fluorouracil-induced cytotoxicity against human HT-29 cells after 72 hrs by MTT assay in absence of TPA.

Regarding `CCCCCCCCCCCCCCC[C@@H](C[C@@H](O)C[C@@H](O)C[C@@H](O)C[C@@H](O)C[C@H]1CC=CC(=O)O1)OC(C)=O`, the Ratio in test [1] is 4.5. In addition, the IC50 in the test on MCF7 [2] turned out to be 5.8 µM; in the test with HT-29 [3] it was 2.9 µM; in test [4], 3.8 µM. Besides, the outcome with HT-29 [5], in the test with HT-29 [6], in the test with MCF7 [7], with HT-29 [8], with HT-29 [9] and with HT-29 [10] was inactive. The result in the test on HT-29 [11] and with HT-29 [14] was inactive. Further, the CI in the test with MCF7 [12] worked out at 1.12; in the test with MCF7 [13] it was 1.04.
With `CCCCCCCCCCCCCCC[C@H](C[C@H](O)C[C@H](O)C[C@H](O)C[C@H](O)C[C@@H]1CC=CC(=O)O1)OC(C)=O`, the Ratio in test [1] was 3.6. The IC50 in the test on MCF7 [2] amounted to 9 µM; with HT-29 [3], 2.4 µM; in [4], 4 µM.
With `CCCCCCCCCCCCCCC[C@@H](C[C@@H](O)C[C@@H](O)C[C@@H](O)C[C@@H](O)CCO)OC(C)=O`, the Ratio in test [1] came to 2.8. The IC50 in the test on MCF7 [2] was 162 µM; with HT-29 [3], 1280 µM; in test [4] it was more than 1000 µM.
As to `CCCCCCCCCCCCCCC[C@@H](C[C@H](O)C[C@H](O)C[C@H](O)C[C@H](O)C[C@@H]1CC=CC(=O)O1)OC(C)=O`, the Ratio in test [1] was found to be 1.9. The IC50 worked out at 13.3 µM with MCF7 [2], 4.9 µM in the test with HT-29 [3] and 7.8 µM in test [4].
For the molecule `CCCCCCCCCCCCCCC[C@H](O)C[C@@H](O)C[C@@H](O)C[C@@H](O)C[C@@H](O)CCO`, in test [1], the Ratio was 1.8. Besides, the IC50 in the test with MCF7 [2] is more than 500 µM; with HT-29 [3], more than 1500 µM; in test [4], more than 1500 µM.
As to `CO[C@H]1C[C@@H]2CC[C@@H](C)[C@@](O)(O2)C(=O)C(=O)N2CCCC[C@H]2C(=O)O[C@H]([C@H](C)C[C@@H]2CC[C@@H](O)[C@H](OC)C2)CC(=O)[C@H](C)/C=C(\C)[C@@H](O)[C@@H](OC)C(=O)[C@H](C)C[C@H](C)/C=C/C=C/C=C/1C`, the Ratio in [15] came to 6.6. Also, the outcome with HT-29 [11], in the test on HT-29 [16], in the test with HT-29 [17], with HT-29 [18] and with HT-29 [19] was inactive.
With `CCCCCCCCCCCCCCC[C@@H](O)C[C@H](O)C[C@H](O)C[C@H](O)C[C@H](O)C[C@@H]1CC=CC(=O)O1`, the Ratio in [1] is 3.8. For the same molecule, the IC50 came out at 25.8 µM with MCF7 [2], 4.1 µM in the test on HT-29 [3] and 7.9 µM in test [4].
Consider `CCCCCCCCCCCCCCC[C@H](O)C[C@@H](O)C[C@@H](O)C[C@@H](O)C[C@@H](O)C[C@H]1CC=CC(=O)O1`, for which the Ratio in test [1] was found to be 3.6. In addition, the IC50 with MCF7 [2] was determined as 8.1 µM; with HT-29 [3], 4.2 µM; in [4] it was 5.4 µM. In addition, the result in the test on HT-29 [5], with HT-29 [6], in the test on HT-29 [8], in the test with HT-29 [9] and in the test on HT-29 [14] was inactive. Further, the CI turned out to be 0.78 with MCF7 [12] and 1.34 in the test with MCF7 [13].

In general, IC50 refers to the concentration that inhibits the measured activity by half.
